Screens (PubChem)
Hits are enriched below; roughly 3.2% of the tested compounds scored in any of these assays.
Mcl1-Bid inh = Mcl-1/Bid interaction inhibition. Q07820. 220,000 tested, 0.97% active. TR-FRET Mcl-1/Bid-Dy647 peptide binding, 1536-well. inhibition, % at 21.7 µM. AID 1021;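 active = compounds that cut the binding signal by more than half at the single screening dose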;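 also: His-tagged Mcl-1 with europium anti-His antibody binding Bid BH3 peptide; 0% = Mcl-1 plus peptide wells and 100% = peptide-only wells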
Target sequence (Q07820 whole entry, looked up): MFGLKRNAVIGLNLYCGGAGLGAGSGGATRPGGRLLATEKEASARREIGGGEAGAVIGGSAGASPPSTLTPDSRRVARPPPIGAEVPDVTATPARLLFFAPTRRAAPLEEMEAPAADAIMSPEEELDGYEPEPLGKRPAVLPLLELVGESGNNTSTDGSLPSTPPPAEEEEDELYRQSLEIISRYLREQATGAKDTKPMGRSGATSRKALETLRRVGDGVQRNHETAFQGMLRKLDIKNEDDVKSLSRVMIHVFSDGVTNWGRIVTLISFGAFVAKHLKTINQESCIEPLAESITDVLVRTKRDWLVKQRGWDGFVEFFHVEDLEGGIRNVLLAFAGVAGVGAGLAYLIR
Mcl-1 Bim block = inhibitors of Bim-Mcl-1 interaction, human. Q07820. Bead-based flow cytometry, Bim peptide-Mcl-1 binding. inhibition, % at 10 µM. 190,000 tested, 0.1% active. AID 1009; in the data active = inhibition above about 40%;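 also: 0% = no compound tracer wells and 100% = peptide blocker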
Hck-Nef inh = inhibitors of human Hck kinase activated by Nef; P08631; Recombinant Hck-YEEI plus Nef, Z-Lyte FRET kinase assay; inhibition, % at 20 µM; 220,000 tested, 0.68% active; AID 463187;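 active = Hck-Nef kinase inhibition above about 50%, limit read from the data; inactive = inhibition below that limit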;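 also: 0% = DMSO with Hck plus Nef and 100% = Hck alone without Nef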
Mcl1-Noxa inh = disrupts binding of human Mcl-1 to Noxa peptide; Q07820; AID 1022; inhibition, % at 21.7 µM; 220,000 tested, 1.5% active; TR-FRET Mcl-1/Noxa peptide binding, 2 h;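 active = compounds that cut the protein-peptide binding signal by more than 50% relative to plate controls in a single-dose test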;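 also: His-tagged Mcl-1 with rhodamine Noxa BH3 peptide and terbium anti-His antibody; 0% = Mcl-1 plus Noxa peptide wells and 100% = peptide-only wells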
Biofilm kill mix = mixture kills Candida albicans biofilm cells | AID 1242 | inhibition, % at 7.6 µM | 120,000 tested, 0.02% active | C. albicans biofilm persisters + clotrimazole, fluorescence viability; primary screen in compound mixtures of four per well;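 also: compounds exposed to preformed 24 h biofilms for 48 h; 0% = untreated biofilm control and 100% = clotrimazole plus chlorhexidine kill blank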
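Incubation: 24 h biofilm formation, then 48 h compound exposure, 37 °C | Material: C. albicans biofilms | Buffer or medium: RPMI/MOPS medium, pH 7.0 | Measured by: 2-h Alamar Blue fluorescence, 535/590 nm excitation/emission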
14-3-3 Bad PPI = disrupts binding of bovine 14-3-3 zeta to phospho-Bad peptide. AID 781. inhibition, % at 21.7 µM. 220,000 tested, 0.71% active. P63103. TR-FRET 14-3-3zeta/Dy647-pBad peptide displacement, 1 h;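 active = inhibition above about 70%, limit read from the data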;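 also: 0% = full 14-3-3 plus peptide FRET controls and 100% = background without 14-3-3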
Target sequence (P63103 whole entry, looked up): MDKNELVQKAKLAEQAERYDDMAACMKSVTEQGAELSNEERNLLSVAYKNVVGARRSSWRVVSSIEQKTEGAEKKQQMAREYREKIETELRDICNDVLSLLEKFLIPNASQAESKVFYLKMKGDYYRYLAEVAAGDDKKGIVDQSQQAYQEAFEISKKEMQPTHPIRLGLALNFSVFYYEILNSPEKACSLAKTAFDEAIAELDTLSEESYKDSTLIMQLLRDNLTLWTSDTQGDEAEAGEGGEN
Starred values were filed as active, the others as inactive.

For COc1cccc(CCNCc2c(F)cccc2F)c1 the results were Mcl1-Bid inh 3, Mcl-1 Bim block -1, Hck-Nef inh 0, Mcl1-Noxa inh 24, Biofilm kill mix 2 and 14-3-3 Bad PPI 49.
CC(C)(C#CCCCCC#CC(C)(C)[N+](C)(C)C)[N+](C)(C)C was read as Mcl1-Bid inh -19, Hck-Nef inh 15, Mcl1-Noxa inh -2, Biofilm kill mix 15 and 14-3-3 Bad PPI -3.
For CSc1ccc(C(=O)C2CCCN(CCCn3cccn3)C2)cc1 (stereo unspecified) the results were Mcl1-Bid inh 65*, Mcl-1 Bim block 0, Hck-Nef inh 19, Mcl1-Noxa inh 31, Biofilm kill mix 7 and 14-3-3 Bad PPI 30.
CC(=O)N1CN2CN(C(C)=O)CC(C(=O)c3ccccc3)(C2)C1 was read as Mcl1-Bid inh 1, Mcl-1 Bim block -2, Hck-Nef inh 4, Mcl1-Noxa inh -16 and 14-3-3 Bad PPI 3.
Screening CCCC(=O)NC(Oc1ccc(Cl)cc1Cl)C(Cl)(Cl)Cl (stereo unspecified) returned Mcl1-Bid inh -2, Mcl-1 Bim block 0, Hck-Nef inh 2, Mcl1-Noxa inh 15 and 14-3-3 Bad PPI 88*.
Screening Cc1ccc(/C=C2\C(=O)NC(=S)N(c3ccccc3F)C2=O)s1 returned Mcl1-Bid inh 19, Mcl-1 Bim block 0, Hck-Nef inh 3, Mcl1-Noxa inh 93*, Biofilm kill mix 13 and 14-3-3 Bad PPI 16.
`O=c1cccc2n1CC1CC2CN(Cc2c(F)cccc2Cl)C1` (stereo unspecified) gave Mcl1-Bid inh 3, Mcl-1 Bim block -3, Hck-Nef inh 0, Mcl1-Noxa inh 20 and 14-3-3 Bad PPI 77*.
For COc1ccc(Cn2c(N)c(C(=O)NCc3ccco3)c3nc4ccccc4nc32)cc1 the results were Mcl1-Bid inh 40, Mcl-1 Bim block 6, Hck-Nef inh 35, Mcl1-Noxa inh 71* and 14-3-3 Bad PPI 1.
For CN(C)c1ccc(CN2CC=C(c3ccc(F)cc3)CC2)cc1 the results were Mcl1-Bid inh -120, Mcl-1 Bim block 1, Hck-Nef inh 1, Mcl1-Noxa inh 33 and 14-3-3 Bad PPI 73*.
Screening O=C1NC(=O)N(Cc2ccc(F)cc2)C(=O)/C1=C\c1ccc([N+](=O)[O-])s1 returned Mcl1-Bid inh 31, Hck-Nef inh 37, Mcl1-Noxa inh 93*, Biofilm kill mix 25 and 14-3-3 Bad PPI 8.
O=C(c1ccc2nc(-c3ccco3)c(-c3ccco3)nc2c1)N1CCC2(CC1)OCCO2 was read as Mcl1-Bid inh 6, Mcl-1 Bim block 4, Mcl1-Noxa inh 78* and 14-3-3 Bad PPI 18.
Screening COc1cc2c(cc1O)C[C@H]1NCCc3cc4c(c-2c31)OCO4 returned Mcl1-Bid inh -28, Mcl-1 Bim block 6, Hck-Nef inh 8, Mcl1-Noxa inh 79*, Biofilm kill mix 17 and 14-3-3 Bad PPI 0.
Cc1cccc(-n2c(-c3cccs3)nc3ccccc3c2=O)c1 was read as Mcl1-Bid inh 58*, Mcl-1 Bim block -1, Hck-Nef inh 2, Mcl1-Noxa inh 46, Biofilm kill mix 14 and 14-3-3 Bad PPI 71*.
Screening Cc1ccc(/C=C2\C(=O)NC(=S)N(c3ccc(F)cc3)C2=O)s1 returned Mcl1-Bid inh -24, Mcl-1 Bim block 0, Hck-Nef inh 99*, Mcl1-Noxa inh 29, Biofilm kill mix 9 and 14-3-3 Bad PPI -12.
CC(C)C1(C)N=C(c2nc3ccccc3cc2C(=O)O)NC1=O (stereo unspecified) was read as Mcl1-Bid inh -5, Mcl-1 Bim block 0, Hck-Nef inh 2, Mcl1-Noxa inh 24 and 14-3-3 Bad PPI -10.
O=C1NC(=O)N(CCC2=CCCCC2)C(=O)/C1=C\c1cccs1 was read as Mcl1-Bid inh -56, Mcl-1 Bim block -3, Hck-Nef inh 51*, Mcl1-Noxa inh 24, Biofilm kill mix -2 and 14-3-3 Bad PPI 4.
For CCOC(=O)C1=C(N)Oc2cc(C)oc(=O)c2C12C(=O)N1c3c(cccc32)C(C)=CC1(C)C (stereo unspecified) the results were Mcl1-Bid inh -20, Mcl-1 Bim block -1, Hck-Nef inh 0, Mcl1-Noxa inh 15 and 14-3-3 Bad PPI 1.
COc1cccc(N2CCN(Cc3cccc(Cl)c3)CC2)c1 was read as Mcl1-Bid inh -20, Mcl-1 Bim block -5, Hck-Nef inh 4, Mcl1-Noxa inh 20 and 14-3-3 Bad PPI 80*.
`COc1ccc2c(c1)c(C(=O)O)c(C)n2C(C)C` gave Mcl1-Bid inh -21, Mcl-1 Bim block 2, Hck-Nef inh 6, Mcl1-Noxa inh 5, Biofilm kill mix 12 and 14-3-3 Bad PPI -6.
OC1/C(=C/c2ccc(F)cc2)N2CCC1CC2 (stereo unspecified) was read as Mcl1-Bid inh -34, Mcl-1 Bim block -2, Hck-Nef inh 5, Mcl1-Noxa inh 3, Biofilm kill mix 12 and 14-3-3 Bad PPI 6.
`CCOC(=O)c1c(-n2c(C)cc(C=C3C(=O)NC(=S)NC3=O)c2C)sc2c1CCCC2` gave Mcl1-Bid inh 38, Mcl-1 Bim block -5, Hck-Nef inh -3, Mcl1-Noxa inh 80* and 14-3-3 Bad PPI -14.
C1=C(c2c[nH]c3ccccc23)CCN(Cc2ccccc2)C1 was read as Mcl1-Bid inh -32, Mcl-1 Bim block 13, Hck-Nef inh 24, Mcl1-Noxa inh 8, Biofilm kill mix 11 and 14-3-3 Bad PPI -7.
CCN1CCN(C(=O)Cc2coc3ccc4ccccc4c23)CC1 was read as Mcl1-Bid inh -13, Mcl-1 Bim block -4, Hck-Nef inh 2, Mcl1-Noxa inh -1 and 14-3-3 Bad PPI 13.
NC(=O)CS(=O)C(c1ccccc1)c1ccccc1 (stereo unspecified) was read as Mcl1-Bid inh 0, Mcl-1 Bim block -1, Mcl1-Noxa inh 9 and 14-3-3 Bad PPI 0.
Screening O=C1CCCC2C3CCCN4CCCC(CN12)C34 (stereo unspecified) returned Mcl1-Bid inh -38, Mcl-1 Bim block 0, Hck-Nef inh 1, Mcl1-Noxa inh 9 and 14-3-3 Bad PPI 2.
Cc1ccc(NC(=O)CN2C(=O)CN=C(c3ccccc3)c3cc(Cl)ccc32)cc1 was read as Mcl1-Bid inh 1, Mcl-1 Bim block 0, Hck-Nef inh 3, Mcl1-Noxa inh 2 and 14-3-3 Bad PPI 6.
`O=S(=O)(c1ccccc1)N1CC1c1ccccc1` (stereo unspecified) gave Mcl1-Bid inh -6, Mcl-1 Bim block -4, Hck-Nef inh 4, Mcl1-Noxa inh 15, Biofilm kill mix 7 and 14-3-3 Bad PPI -6.
For CC(C)(C)C(O)C(Oc1ccc(Cl)cc1)n1cncn1 (stereo unspecified) the results were Mcl1-Bid inh 76*, Mcl-1 Bim block -2, Hck-Nef inh 1, Mcl1-Noxa inh 2 and 14-3-3 Bad PPI 0.
`CN1C(=O)N(C)C(=O)C2(Cc3cc([N+](=O)[O-])ccc3N(C)C2)C1=O` gave Mcl1-Bid inh -21, Mcl-1 Bim block -1, Hck-Nef inh 17, Mcl1-Noxa inh -14, Biofilm kill mix 21 and 14-3-3 Bad PPI -15.
